# Measured values pooled from the literature.
# Compare with care: the assays were run in different laboratories.
# Organism: Pseudomonas aeruginosa
SMILES,read-out,method,strain,concentration,time,endpoint,value
COc1cc(C=Cc2cc(-c3ccccc3)nc(O)n2)ccc1O,microbial growth,disc diffusion,ATCC27853,500 µg/mL,,inhibition zone,14.3 mm
O=c1cccccc1SSc1cccccc1=O,microbial growth,broth dilution,ATCC27853,,,MIC80,> 71.4 µM
CC1(C)SC2C(NC(=O)C(NC(=O)C3=C(O)C(Cc4ccccc4)NC3=O)c3ccccc3)C(=O)N2C1C(=O)O (centres unmarked),microbial growth,well diffusion,PAO1,200 µM,,inhibition zone,10.7 mm
C#CCCCCCCCCCCCC(O)CC(O)CO (centres unmarked),microbial growth,broth dilution,ATCC27853,,,IC50,> 200 µg/mL
CC1(C)SC2C(NC(=O)C(NC(=O)C3=C(O)C(Cc4ccsc4)NC3=O)c3ccccc3)C(=O)N2C1C(=O)O (centres unmarked),microbial growth,well diffusion,PAO1,200 µM,,inhibition zone,11 mm
O=C(Sc1cccccc1=O)c1cccc(C(F)(F)F)c1,microbial growth,broth dilution,ATCC27853,,,MIC80,> 71.4 µM
CC1(C)S[C@@H]2[C@H](NC(=O)[C@H](N)c3ccc(O)cc3)C(=O)N2[C@H]1C(=O)O,microbial growth,disc diffusion,ATCC27853,500 µg/mL,,inhibition zone,13.8 mm
CCCCCCCCCC(=O)Oc1c(C)c(O)c(C(=O)/C=C/c2ccccc2)c(OC)c1C,microbial killing,broth dilution,ATCC27853,,,MBC,> 5000 µg/mL
CC(C)CC1NC(=O)C(C(=O)NC(C(=O)NC2C(=O)N3C2SC(C)(C)C3C(=O)O)c2ccccc2)=C1O (centres unmarked),microbial growth,well diffusion,PAO1,200 µM,,inhibition zone,11.7 mm
CCCCCCCC(=O)Oc1c(C)c(O)c(C(=O)/C=C/c2ccccc2)c(OC)c1C,microbial killing,broth dilution,ATCC27853,,,MBC,> 5000 µg/mL
COc1cc(C=CC(=O)CC(c2ccc(N(C)C)cc2)n2ccnc2)ccc1O (centres unmarked),microbial growth,disc diffusion,ATCC27853,250 µg/mL,,inhibition zone,7.66 mm
CC[C@H](C)[C@H](NC(=O)OCC1c2ccccc2-c2ccccc21)C(=O)Sc1cccccc1=O,microbial growth,broth dilution,ATCC27853,,,MIC80,> 71.4 µM
CN1CC(O)=C(C(=O)NC(C(=O)NC2C(=O)N3C2SC(C)(C)C3C(=O)O)c2ccccc2)C1=O (centres unmarked),microbial growth,well diffusion,PAO1,200 µM,,inhibition zone,12.3 mm
COc1cc(Cc2cnc(N)nc2N)cc(OC)c1OC,microbial killing,broth dilution,,,48 h,MBC,16 µg/mL
COc1c(C)c(OC(=O)c2ccccc2)c(C)c(O)c1C(=O)/C=C/c1ccccc1,microbial killing,broth dilution,ATCC27853,,,MBC,> 5000 µg/mL
O=C(Cc1ccccc1)Sc1cccccc1=O,microbial growth,broth dilution,ATCC27853,,,MIC80,> 71.4 µM
CC1(C)SC2C(NC(=O)C(NC(=O)C3=C(O)C4CCCN4C3=O)c3ccccc3)C(=O)N2C1C(=O)O (centres unmarked),microbial growth,well diffusion,PAO1,200 µM,,inhibition zone,12 mm
COc1cc(C=Cc2cc(-c3ccc(N(C)C)cc3)nc(O)n2)ccc1O,microbial growth,disc diffusion,ATCC27853,250 µg/mL,,inhibition zone,7 mm
C#CCCCCCCCCC=CCC(O)CC(O)CO (centres unmarked),microbial growth,broth dilution,ATCC27853,,,IC50,> 200 µg/mL
COc1c(C)c(OC(C)=O)c(C)c(O)c1C(=O)/C=C/c1ccccc1,microbial killing,broth dilution,ATCC27853,,,MBC,> 5000 µg/mL
CCn1cc(C(=O)O)c(=O)c2cc(F)c(N3CCNCC3)cc21,microbial killing,broth dilution,ATCC9027,,,MBC,2 µM
COc1c(C)c(OS(=O)(=O)c2ccc3ccccc3c2)c(C)c(O)c1C(=O)/C=C/c1ccccc1,microbial killing,broth dilution,ATCC27853,,,MBC,> 5000 µg/mL
O=C(Sc1cccccc1=O)c1ccc(C(F)(F)F)cc1,microbial growth,broth dilution,ATCC27853,,,MIC80,> 71.4 µM
C=CCOc1c(C)c(O)c(C(=O)/C=C/c2ccccc2)c(OC)c1C,microbial killing,broth dilution,ATCC27853,,,MBC,> 5000 µg/mL
COc1cc(C=CC(=O)CC(c2ccc([N+](=O)[O-])cc2)n2ccnc2)ccc1O (centres unmarked),microbial growth,disc diffusion,ATCC27853,500 µg/mL,,inhibition zone,7.67 mm
COc1c(C)c(OC)c(C(=O)/C=C/c2ccccc2)c(OC)c1C,microbial killing,broth dilution,ATCC27853,,,MBC,> 5000 µg/mL
CC[C@H]1OC(=O)[C@H](C)[C@@H](O[C@H]2C[C@@](C)(OC)[C@@H](O)[C@H](C)O2)[C@H](C)[C@@H](O[C@@H]2O[C@H](C)C[C@H](N(C)C)[C@H]2O)[C@](C)(O)C[C@@H](C)/C(=N\OCOCCOC)[C@H](C)[C@@H](O)[C@]1(C)O,microbial growth,disc diffusion,ATCC9721,20000 µg/mL,24 h,inhibition zone,19 mm
O=c1cccccc1S,microbial growth,broth dilution,ATCC27853,,,MIC80,> 71.4 µM
COc1c(C)c(OS(=O)(=O)c2ccc3ccccc3c2)c(C)c(OS(=O)(=O)c2ccc3ccccc3c2)c1C(=O)/C=C/c1ccccc1,microbial killing,broth dilution,ATCC27853,,,MBC,> 5000 µg/mL
